# FLuc stim CS – affects firefly luciferase, flagging false hits in luciferase stimulation screens | ATPlite luciferase biochemical, luminescence, 10 min; 0 = ATP-free wells, 1 = DMSO control | activation factor at 10 µM | 200,000 tested, under 10 active;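 active = luciferase activation factor, scaled between plate controls, of at least 2 with compound at 10 µM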
# Target sequence (P08659 whole entry, looked up): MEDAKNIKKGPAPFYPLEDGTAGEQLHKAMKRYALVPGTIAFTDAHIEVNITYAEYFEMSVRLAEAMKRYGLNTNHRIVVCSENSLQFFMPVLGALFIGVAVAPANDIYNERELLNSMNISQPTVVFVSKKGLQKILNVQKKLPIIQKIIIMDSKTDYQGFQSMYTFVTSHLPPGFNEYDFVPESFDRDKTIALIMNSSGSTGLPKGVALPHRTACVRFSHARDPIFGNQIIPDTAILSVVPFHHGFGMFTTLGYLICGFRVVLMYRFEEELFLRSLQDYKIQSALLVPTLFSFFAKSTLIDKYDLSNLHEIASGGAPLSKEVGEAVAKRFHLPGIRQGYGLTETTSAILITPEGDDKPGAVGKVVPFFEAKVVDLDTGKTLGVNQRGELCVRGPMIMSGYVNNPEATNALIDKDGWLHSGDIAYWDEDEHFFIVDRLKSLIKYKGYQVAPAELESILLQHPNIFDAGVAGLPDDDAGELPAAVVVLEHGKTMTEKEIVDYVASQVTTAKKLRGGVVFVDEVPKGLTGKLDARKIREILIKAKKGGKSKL
#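 System: luciferase plus luciferin reagent, cell-free; medium: PBS as buffer for the ATP substrate; dosing: test compounds dosed from 2 mM stocks in 100% DMSO; timing: 10 min post-reagent at room temperature; measured by: luminescence measurement of luciferase light output; evaluation: luciferase activation, seen as luminescence increase over controls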
# PPC-1+TRAIL kill – PPC-1 cancer cell killing with TRAIL present; hit rate 0.41% among 220,000; cell killing (% activity), % at 4 µM or 5 µM; PPC-1 cells + TRAIL, ATPLite viability luminescence; AID 1443;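 active = cell killing above 50% in the first pass at 4 µM, then a duplicate retest at 5 µM averaging 50% or more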;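 also: plate controls were cells with TRAIL plus DMSO for no effect and medium-only wells lacking cells for full effect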
# TRAIL sens C8 – caspase-8 TRAIL sensitization; NB7+C8 cells + TRAIL, ATPlite viability luminescence; inhibition (viability loss, TRAIL sensitization), % at 10 µM; hit rate 1% among 360,000;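 active = compounds causing at least 50% loss of cell viability in the single-dose screen, relative to plate controls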
# FLuc inhib CS – inhibits firefly luciferase, flagging false hits in luciferase inhibition screens | P08659 | ATPLite firefly luciferase biochemical luminescence, 10 min | inhibition, % at 10 µM | hit rate 1.5% among 200,000;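 active = inhibition above about 50% when tested at 10 µM, limit read from the data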
# PPC-1 tox – PPC-1 cell cytotoxicity. shares compounds with PPC-1+TRAIL kill. PPC-1 viability, ATPlite luminescence, overnight. cytotoxicity, % at 5 µM. hit rate 50% among 1,200. AID 1447;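 active = reconfirmed compounds whose average cytotoxicity reaches 50% or more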;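 also: 0% = DMSO-treated cells and 100% = wells holding medium but no cells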
# Numbers without * were called inactive; nt = no result given. Compounds with a hit are over-represented: about 1.6% of the library has one in this group of screens.
SMILES,FLuc stim CS,PPC-1+TRAIL kill,TRAIL sens C8,FLuc inhib CS,PPC-1 tox
COc1ccc(-c2nc3ncccn3c2Nc2ccc3c(c2)OCCO3)cc1,1,15,-19,0,10
COc1cccc(-c2nc3ccccc3s2)c1O,0.1,61*,73*,87*,64*
c1ccc(CSCc2cn3ccccc3n2)cc1,1,-4,3,3,-6
CC(c1ccccc1)n1c(-c2ccncc2)n[nH]c1=S (configuration not stated),1,-13,7,-2,nt
COc1cc(/C=C/c2cc(C(=O)O)c3ccccc3n2)ccc1OC(F)F,nt,80*,83*,nt,79*
COc1ccc(-c2nsc(C(=O)N(c3ccc(F)cc3)C(C(=O)NC3CCCC3)c3ccc(OC)cc3)c2N)cc1 (configuration not stated),1,6,0,-4,1
COc1ccc(-c2cn3cccnc3n2)cc1NS(=O)(=O)c1ccccc1,0.9,18,-10,10,nt
CCNS(=O)(=O)c1ccc(CCC(=O)O)cc1,1.1,20,12,-7,nt
COc1ccc(OC)c(/C=C/C(=O)Nc2ccc3c(c2)CCC3)c1,1,-5,-28,-5,nt
COc1ccc(O)c(CN2CCN(C/C=C/c3ccccc3)CC2)c1,1.1,-6,3,-7,nt
CC(=O)O[C@H]1[C@H](C)OC=C[C@@H]1OC(C)=O,nt,nt,-7,nt,nt
CC(=O)Nc1ccc(NC(=O)C(F)(F)F)cc1,1,21,2,-2,nt
COc1ccc(N(C(C)C(=O)NC2CCCCCC2)S(C)(=O)=O)cc1 (configuration not stated),1.1,0,4,-8,-1
COc1cc2ccc(C=O)cc2cc1OC,nt,nt,-9,nt,nt
O=C(Nc1nnc(-c2ccco2)s1)c1ccccc1,0.5,13,29,48,nt
COc1cccc(C(=O)Nc2cccc(-c3ccc(N4CCOCC4)nn3)c2)c1,nt,nt,42,nt,nt
N#Cc1nc(Nc2cc(F)cc(F)c2)c2ncn(CC(F)F)c2n1,nt,nt,28,nt,nt
COC(=O)c1ccc(N2CCN(S(=O)(=O)c3ccccc3)CC2)c([N+](=O)[O-])c1,1.1,5,10,-10,nt
Cc1ccccc1NC(=O)Cc1cn(C)c2ccccc12,1,4,6,0,-9
COc1cc(C(=O)Nc2cccc(-c3cn4cccnc4n3)c2)cc(OC)c1OC,0.9,17,-4,9,nt
CCC(=O)Nc1sccc1C(=O)OC,1,-4,8,0,-1
CC(C)(C)NC(=O)CSc1ncccc1-c1nc2ccccc2[nH]1,nt,nt,7,nt,nt
Cc1cc(NCCCn2ccnc2)n2ncc(-c3ccccc3)c2n1,0.1,67*,77*,87*,62*
NC(=O)c1ccc(NC(=O)COC(=O)C2(c3ccccc3F)CCCC2)cc1,1.1,10,-5,-7,nt
Cc1nc(NC(C)C(=O)O)c2nc(C)oc2n1 (configuration not stated),1,10,-2,0,nt
SMILES,FLuc stim CS,PPC-1+TRAIL kill,TRAIL sens C8,FLuc inhib CS,PPC-1 tox
CCOC(=O)C1CCN(S(=O)(=O)c2ccc(NC(=O)OC)cc2)CC1,1.1,8,5,-9,9
COc1ccc([N+](=O)[O-])cc1NC(=O)CCNC(=O)Cn1ccc2ccccc2c1=O,1,10,32,-1,nt
CC(C)C[C@H](NC(=O)c1[nH]cnc1C(=O)N[C@@H](Cc1ccccc1)C(=O)OCc1ccccc1)C(=O)OCc1ccccc1,nt,nt,17,nt,nt
COc1ccc(N2CCN(C(=O)C(NC(=O)c3c(F)cccc3F)C(C)C)CC2)cc1 (configuration not stated),nt,nt,-10,nt,nt
O=CNc1ccc(OC(=O)c2cncc(Br)c2)cc1,nt,nt,-17,nt,nt
COc1cc(/C=C(/C(=O)c2cccs2)c2nc3ccccc3[nH]2)cc(OC)c1O,0.2,22,37,77*,34
CCn1c(Cc2ccccc2)nnc1SCC(=O)Nc1nc(C)cs1,1,26,-11,-4,nt
N#CCc1c(C#N)c(N)nc(N2CCN(Cc3ccc4c(c3)OCO4)CC2)c1C#N,1,-8,-12,0,-1
C#CCn1c(=NC(=O)c2ccc(S(=O)(=O)N3CCc4ccccc4C3)cc2)sc2cc(S(N)(=O)=O)ccc21,1,61*,23,-4,nt
Cc1cc(N2CCOCC2)n2ncc(-c3ccccc3)c2n1,0.2,48,69*,84*,48
Nc1ccc(-c2nc3ccc(-c4nc5ccccc5o4)cc3[nH]2)cc1,1,20,5,-4,nt
NC(=O)c1ccc(=O)n(Cc2ccc(Cl)cc2Cl)c1,nt,nt,0,nt,nt
CCOc1ccc2nc(-c3ccccc3)[nH]c2c1,0.2,48,69*,84*,56*
O=C(COc1ccc(CO)cc1Cl)Nc1ccc(F)cc1,0.3,45,54*,72*,46
CCC(=O)OCC(=O)N=c1sccn1Cc1ccccc1Cl,nt,nt,8,nt,nt
CC1C2NC(=O)N(Cc3ccccc3)C1(C)Oc1ccccc12 (configuration not stated),1.1,-9,-16,-5,-1
COc1ccc2nc(NC(=O)CCNC(=O)c3ccco3)sc2c1,nt,nt,4,nt,nt
COc1ccc(OC)c(NC(=O)CCN2C(=O)c3ccccc3C2=O)c1,nt,nt,-7,nt,nt
Cc1csc(NC(=O)c2cc3c(s2)CCCC3)n1,0.1,66*,78*,94*,69*
O=C(/C=C/c1cccs1)c1ccc(N2CCOCC2)cc1,0,64*,76*,96*,65*
Oc1ccc(N=Nc2ccc3c(c2)OCO3)c2ccccc12,nt,34,nt,nt,32
Clc1ccccc1CSc1nc2ccncc2[nH]1,0.1,75*,76*,90*,76*
CC1(C(=O)NS(=O)(=O)c2ccc(F)cc2F)CCN1C(=O)CC1CC1 (configuration not stated),nt,nt,-12,nt,nt
COc1ccc(OCCCN(C)Cc2ccccc2)cc1,nt,nt,4,nt,nt
CC(=O)Cc1cc(O)c2ccccc2c1OC(=O)c1ccccc1,1,12,3,-5,11
SMILES,FLuc stim CS,PPC-1+TRAIL kill,TRAIL sens C8,FLuc inhib CS,PPC-1 tox
COC(=O)c1ccc2nc(-c3cccc(N)c3)cn2c1,0.1,66*,72*,90*,67*
COc1ccc(NC(=O)CSc2nnc(-c3ccccn3)n2N)cc1,1.1,13,-29,-9,nt
COc1cc(SC)ccc1C(=O)Nc1ccc(Br)cn1,nt,88*,86*,nt,88*
Clc1ccc(/C=C/c2nc3ccccc3[nH]2)cc1,0,87*,88*,96*,86*
COc1cc(OC)c(C(=O)O/N=C(\N)c2ccc(C)cc2)cc1OC,nt,nt,3,nt,nt
O=C(N/N=C/c1cccc2cccnc12)c1ccccc1O,nt,33,41,nt,19
CCOC(=O)CN1N=C(/C=C/c2ccc(C)cc2)CCC1=O,1,10,-2,1,nt
COc1ccc(-c2nc3ccccc3s2)cc1O,0.1,83*,82*,91*,84*
Cc1sc2nc(C(C)(C)C)oc(=O)c2c1C,1,-9,7,-1,1

# Screening data (PubChem BioAssay)
